What was measured:
[1] = Drug uptake in iv dosed rhesus monkey white matter after 80 mins; assay type: ADME, organism-based, Macaca mulatta; conditions: in vivo
Procedure, shortened: (§1)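 Anesthetized rhesus monkeys given [11C]-tracer i.v.; PET specific uptake value (SUV) read in cerebellum or white matter at 80 min postdose.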

[2] = Drug uptake in iv dosed rhesus monkey cerebellum after 80 mins; assay type: ADME, organism-based, Macaca mulatta; conditions: in vivo; procedure, shortened: as §1
[3] = Lipophilicity, log D of the compound at pH 7.0 by HPLC analysis; assay type: physicochemical; conditions: buffer
Procedure, shortened: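 logD measured by HPLC at pH 7.0.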

[4] = Ratio of AUC in rhesus monkey CSF to AUC in rhesus monkey plasma; assay type: ADME, Macaca mulatta
Procedure, shortened: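 Cisterna magna-ported rhesus monkeys dosed; CSF AUC divided by plasma AUC.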

[5] = Fraction unbound in monkey plasma by equillibrium dialysis method; assay type: ADME, cell-free, Macaca mulatta; conditions: rhesus monkey
Procedure, shortened: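 Plasma unbound fraction by equilibrium dialysis.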

[6] = target: T1, Calcitonin gene-related peptide type 1 receptor (Homo sapiens, UniProt O60894+Q16602); assay: Displacement of [125I]-hCGRP from human CGRP receptor expressed in HEK293 cells; assay type: cell-based
T1 sequence (Q16602 whole entry, one chain of several): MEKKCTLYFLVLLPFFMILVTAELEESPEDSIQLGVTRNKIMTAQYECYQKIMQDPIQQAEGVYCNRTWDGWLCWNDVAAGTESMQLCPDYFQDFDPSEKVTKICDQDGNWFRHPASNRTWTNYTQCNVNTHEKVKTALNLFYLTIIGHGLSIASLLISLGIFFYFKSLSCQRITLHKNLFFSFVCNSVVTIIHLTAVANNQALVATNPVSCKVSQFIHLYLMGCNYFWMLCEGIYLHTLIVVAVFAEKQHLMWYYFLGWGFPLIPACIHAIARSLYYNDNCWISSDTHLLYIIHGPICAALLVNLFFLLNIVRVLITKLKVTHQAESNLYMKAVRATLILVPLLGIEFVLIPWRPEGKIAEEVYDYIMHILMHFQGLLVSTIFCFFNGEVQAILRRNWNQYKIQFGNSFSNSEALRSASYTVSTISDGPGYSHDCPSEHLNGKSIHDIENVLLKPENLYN
Procedure, shortened: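 Ki for inhibition of 125I-hCGRP binding; membranes from HEK293 cells stably expressing human CLR/RAMP1; replicate number given per value.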

[7] = system: CGRP receptor (Macaca mulatta); assay: Ratio of drug uptake in iv dosed rhesus monkey cerebellum to drug uptake in iv dosed rhesus monkey white matter; conditions: in vivo
MDR1 (ABCB1) = MDR1 (ABCB1) (Homo sapiens, UniProt P08183); assay: Efflux ratio of human MDR1-mediated drug transport from basolateral to apical side over apical to basolateral side in pig LLC cells expressing human MDR1 at 5 uM; assay type: ADME, cell-based; conditions: LLC-PK1
Sequence of MDR1 (ABCB1) (P08183 whole entry): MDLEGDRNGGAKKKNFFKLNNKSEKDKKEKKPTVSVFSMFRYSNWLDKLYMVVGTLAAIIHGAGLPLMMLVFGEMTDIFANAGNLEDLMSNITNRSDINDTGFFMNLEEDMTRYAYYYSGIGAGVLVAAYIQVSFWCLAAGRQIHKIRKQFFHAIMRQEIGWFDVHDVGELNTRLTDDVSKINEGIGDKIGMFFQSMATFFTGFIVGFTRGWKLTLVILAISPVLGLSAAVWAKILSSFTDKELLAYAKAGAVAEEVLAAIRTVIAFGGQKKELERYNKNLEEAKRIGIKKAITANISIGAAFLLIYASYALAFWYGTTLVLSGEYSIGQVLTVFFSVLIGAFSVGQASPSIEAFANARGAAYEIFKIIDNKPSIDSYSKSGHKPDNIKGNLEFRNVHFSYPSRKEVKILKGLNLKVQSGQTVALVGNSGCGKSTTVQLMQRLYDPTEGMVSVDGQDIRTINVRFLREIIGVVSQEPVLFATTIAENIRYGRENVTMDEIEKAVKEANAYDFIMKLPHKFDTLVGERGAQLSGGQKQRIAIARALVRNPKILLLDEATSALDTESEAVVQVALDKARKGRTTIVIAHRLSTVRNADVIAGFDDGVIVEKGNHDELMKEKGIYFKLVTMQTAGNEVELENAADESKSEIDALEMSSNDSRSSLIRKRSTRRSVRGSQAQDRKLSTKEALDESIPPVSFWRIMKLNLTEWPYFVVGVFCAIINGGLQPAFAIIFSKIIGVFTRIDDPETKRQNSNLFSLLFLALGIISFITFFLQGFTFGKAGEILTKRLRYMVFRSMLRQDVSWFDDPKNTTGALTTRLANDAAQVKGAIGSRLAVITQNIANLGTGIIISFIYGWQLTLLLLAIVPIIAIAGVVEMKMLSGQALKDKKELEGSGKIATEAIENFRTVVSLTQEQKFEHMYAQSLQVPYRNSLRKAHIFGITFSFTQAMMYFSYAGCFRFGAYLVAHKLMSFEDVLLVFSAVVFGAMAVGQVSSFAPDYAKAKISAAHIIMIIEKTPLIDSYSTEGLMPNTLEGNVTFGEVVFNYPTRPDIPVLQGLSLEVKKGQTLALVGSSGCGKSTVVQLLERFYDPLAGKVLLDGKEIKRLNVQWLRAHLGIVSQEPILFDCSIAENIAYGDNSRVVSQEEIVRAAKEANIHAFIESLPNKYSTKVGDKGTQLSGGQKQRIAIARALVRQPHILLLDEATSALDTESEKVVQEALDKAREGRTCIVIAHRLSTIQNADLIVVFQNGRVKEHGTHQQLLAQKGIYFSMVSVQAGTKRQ
Procedure, shortened: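 P-gp transport ratio BA/AB in LLC-MDR1 cells, test compound at 5 μM.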

[8] = Fraction unbound in rhesus monkey CSF; assay type: ADME, Macaca mulatta, Cerebrospinal fluid
Macaca mulatta = species: Macaca mulatta; assay: Binding affinity to rhesus monkey cerebellum CGRP receptor; assay type: tissue-based
[9] = Apparent passive permeability across pig LLC-PK1 cells; assay type: ADME, cell-based, Sus scrofa
Procedure, shortened: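 Permeability measured in control LLC-PK1 cells.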

[10] = target: Calcitonin gene-related peptide type 1 receptor (Homo sapiens) (UniProt Q16602); assay: Ratio of Bmax to Ki for human CGRP receptor expressed in HEK293 cells; assay type: cell-based
Sequence of Calcitonin gene-related peptide type 1 receptor (Homo sapiens) (Q16602 whole entry): as the sequence (Q16602 whole entry, one chain of several) above

[11] = target: Calcitonin gene-related peptide type 1 receptor (Homo sapiens) (UniProt Q16602); assay: Ratio of IC50 for CGRP receptor (unknown origin) to IC50 for CGRP receptor (unknown origin) in presence of human serum
[12] = target: T1, Calcitonin gene-related peptide type 1 receptor; assay: Antagonist activity at CGRP receptor (unknown origin) by cell based cAMP assay in presence of human serum; assay type: functional
Procedure, shortened: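 cAMP functional antagonism measured with 50% human serum added.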

[13] = target: T1, Calcitonin gene-related peptide type 1 receptor; assay: Antagonist activity at CGRP receptor (unknown origin) by cell based cAMP assay; assay type: functional
[14] = Binding affinity to rhesus monkey CGRP receptor by radioligand binding assay; parameters: species or system Macaca mulatta

Row | SUV [1] | SUV [2] | logD [3] | Ratio AUC [4] [%] | fraction unbound [5] | Ki [6] [pM] | Ratio [7] | efflux ratio at 5 µM (MDR1 (ABCB1)) | fraction unbound [8] | Bmax (Macaca mulatta) [nM] | Papp [9] [×10⁻⁶ cm/s] | Ratio [10] | Ratio IC50 [11] | IC50 [12] [pM] | IC50 [13] [pM] | Ki [14] [pM] | Structure (SMILES)
1 | 0.7 | 1.1 | 4.11 | 0.99 | 0.008 | 110 | 1.6 |  |  |  |  |  |  |  |  |  | CN1C[C@@](C)(c2cc(F)cc(F)c2)N(CC#Cc2ccc3c(c2)C[C@@]2(C3)C(=O)Nc3ncccc32)C(=O)C12CCCC2
2 |  |  |  | 4.35 | 0.429 | 34 |  | 33 | 0.1 |  |  |  |  |  |  |  | CC1(C)NC[C@@H](c2cc(F)cc(F)c2)N(CC(=O)Nc2ccc3c(c2)C[C@@]2(C3)C(=O)Nc3ncccc32)C1=O
3 |  |  |  |  |  | 17 |  | 14 |  |  |  |  |  |  |  |  | CN1C[C@@](C)(c2cc(F)cc(F)c2)N(CC(=O)Nc2cnc3c(c2)C[C@@]2(C3)C(=O)Nc3ncccc32)C(=O)C12CCCC2
4 |  |  | 2.35 | 2.9 |  |  |  | 25 |  | 24 | 28 | > 1000 |  |  |  |  | O=C(CN1C(=O)C2(CCCC2)NC[C@H]1c1cc(F)cc(F)c1)Nc1ccc2c(c1)C[C@@]1(C2)C(=O)Nc2ncccc21 [MK3207]
5 |  |  |  | 6.61 |  |  |  | 9.3 |  |  |  |  |  |  |  |  | C[C@@]1(c2cc(F)cc(F)c2)CNC2(CCCC2)C(=O)N1CC(=O)Nc1ccc2c(c1)C[C@@]1(C2)C(=O)Nc2ncccc21
6 | 0.9 | 1.7 | 3.39 | 3.12 | 0.043 | 46 | 2 | 1.7 |  |  | 25 |  | 4 | 390 | 97 | 33 | CN1C[C@@](C)(c2cc(F)cc(F)c2)N(CC(=O)Nc2ccc3c(c2)C[C@@]2(C3)C(=O)Nc3ncccc32)C(=O)C12CCCC2
7 |  |  |  |  | 0.333 | 110 |  | 20 |  |  |  |  |  |  |  |  | CC1(C)NC[C@@](C)(c2cc(F)cc(F)c2)N(CC(=O)Nc2ccc3c(c2)C[C@@]2(C3)C(=O)Nc3ncccc32)C1=O
8 | 0.7 | 1.2 |  | 4.79 | 0.117 | 56 | 1.7 | 2.8 | 0.4 |  | 29 |  |  |  |  |  | CN1C[C@@](C)(c2cc(F)cc(F)c2)N(CC(=O)Nc2ccc3c(c2)C[C@@]2(C3)C(=O)Nc3ncccc32)C(=O)C1(C)C
9 | 0.7 | 1 | 4.15 | 0.53 | 0.002 | 94 | 1.4 |  |  |  |  |  |  |  |  |  | CN1C[C@@](C)(c2cc(F)cc(F)c2)N(C/C=C/c2ccc3c(c2)C[C@@]2(C3)C(=O)Nc3ncccc32)C(=O)C12CCCC2
10 |  |  |  | 1.3 | 0.038 |  |  | 24 |  |  |  |  |  |  |  |  | O=C(N[C@@H]1CC[C@@H](c2cccc(F)c2F)CN(CC(F)(F)F)C1=O)N1CCC(n2c(=O)[nH]c3ncccc32)CC1 [TELCAGEPANT]
11 | 0.6 | 1 | 3.16 |  | 0.061 | 45 | 1.7 | 1.8 |  |  | 23 |  |  |  |  |  | CN1C[C@@](C)(c2cc(F)cc(F)c2)N(CCCc2cnc3c(c2)C[C@@]2(C3)C(=O)Nc3ncccc32)C(=O)C12CCCC2
12 | 0.7 | 1.3 | 3.41 | 2.64 | 0.031 | 19 | 1.9 | 1.5 |  |  | 17 |  |  |  |  |  | CN1C[C@@](C)(c2cc(F)cc(F)c2)N(CC#Cc2cnc3c(c2)C[C@@]2(C3)C(=O)Nc3ncccc32)C(=O)C12CCCC2
13 | 0.7 | 1.2 | 3.36 |  | 0.051 | 21 | 1.7 | 2 |  |  | 21 |  |  |  |  |  | CN1C[C@@](C)(c2cc(F)cc(F)c2)N(C/C=C/c2cnc3c(c2)C[C@@]2(C3)C(=O)Nc3ncccc32)C(=O)C12CCCC2
14 | 0.5 | 0.7 |  |  | 0.205 | 22 |  |  |  |  | 27 |  |  |  |  |  | CN1C[C@@H](c2cc(F)cc(F)c2)N(CC(=O)Nc2ccc3c(c2)C[C@@]2(C3)C(=O)Nc3ncccc32)C(=O)C1(C)C
15 | 0.6 | 0.8 | 4.33 |  | 0.002 | 500 | 1.3 |  |  |  |  |  |  |  |  |  | CN1C[C@@](C)(c2cc(F)cc(F)c2)N(CCCc2ccc3c(c2)C[C@@]2(C3)C(=O)Nc3ncccc32)C(=O)C12CCCC2
